ChEMBL document CHEMBL1145203, “Synthesis of new benzoxazinone derivatives as neuropeptide Y5 antagonists for the treatment of obesity” (J Med Chem, 2005)

Tests used:
[1] = biological target: T1, Neuropeptide Y receptor type 5 (Rattus norvegicus, UniProt Q63634); experiment: Inhibition of [125I]PYY binding to the rat NPY Y5 receptor in C6 cells; assay type: cell-based
T1 sequence (Q63634 whole entry): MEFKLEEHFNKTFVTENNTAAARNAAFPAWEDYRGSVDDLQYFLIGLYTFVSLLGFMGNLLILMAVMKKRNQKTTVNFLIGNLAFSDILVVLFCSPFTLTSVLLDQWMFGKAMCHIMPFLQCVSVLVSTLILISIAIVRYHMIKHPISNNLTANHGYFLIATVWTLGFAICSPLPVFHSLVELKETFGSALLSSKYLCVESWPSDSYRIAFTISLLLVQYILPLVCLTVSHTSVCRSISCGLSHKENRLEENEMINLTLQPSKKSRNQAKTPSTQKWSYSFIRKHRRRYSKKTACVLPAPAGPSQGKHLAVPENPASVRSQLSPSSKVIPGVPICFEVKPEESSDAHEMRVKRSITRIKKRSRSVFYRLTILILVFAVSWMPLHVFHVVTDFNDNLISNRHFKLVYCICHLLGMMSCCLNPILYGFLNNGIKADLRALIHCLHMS
Outline: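 Radioligand [125I]-PYY 100 pM, incubated 2 h at 25 °C. Stopped with ice-cold buffer, filtered and washed, bound radioactivity counted. Nonspecific binding defined with 1 µM pNPY; triplicate.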

[2] = biological target: T2, Neuropeptide Y receptor type 5 (Rattus norvegicus) (UniProt Q63634); experiment: Inhibition of PYY effect on forskolin-stimulated cyclic AMP formation in C6 cells expressing rat NPY Y5 receptor; assay type: functional, cell-based; set-up: concentration or dose not given beside the values; conditions: concentration not given here
T2 sequence (whole entry): T1 sequence (Q63634 whole entry)
Outline: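 C6 cells stably expressing rat NPY Y5, grown to 80% confluency in serum-free DMEM with L-glutamine, penicillin and streptomycin. Cells trypsinised 2 h before assay, about 50 000 cells/well. Compounds added with or without PYY; forskolin-stimulated cAMP measured after 30 min by FlashPlate with [125I]succinyl cAMP tracer. Expressed as % cAMP formation versus forskolin controls without PYY; three experiments in duplicate.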

| Structure (SMILES) | IC50 [1] [nM] | inhibition [2] [%] |
| --- | --- | --- |
| O=C(CN1CCC(N2C(=O)OCc3ccccc32)CC1)Nc1ccc(Cl)cc1 | 300 |  |
| O=C(CN1CCC(N2C(=O)OCc3cc(Cl)ccc32)CC1)Nc1ccc2ncccc2c1 | 148 | 71.9 |
| Cc1cccc2c1N(C1CCN(CC(=O)Nc3ccc4c(c3)-c3ccccc3C4O)CC1)C(=O)OC2 (stereo not given) | 30 | 100 |
| N#Cc1ccc(NC(=O)CN2CCC(N3C(=O)OCc4cc(Cl)ccc43)CC2)cc1 | 199 | 91.5 |
| N#Cc1ccc(NC(=O)CN2CCC(N3C(=O)OCc4ccccc43)CC2)cc1 | 132 | 88.7 |
| O=C(CN1CCC(N2C(=O)OCc3ccccc32)CC1)Nc1ccccc1 | > 1000 |  |
| O=C(CN1CCC(N2C(=O)OCc3ccccc32)CC1)Nc1ccc2c(c1)-c1ccccc1C2=O | 23.3 | 100 |
| O=C(CN1CCC(N2C(=O)OCc3cc(F)ccc32)CC1)Nc1ccc2ncccc2c1 |  | 93.3 |
| O=C(CN1CCC(N2C(=O)OCc3cc(Cl)ccc32)CC1)Nc1ccc(C2CCCCC2)cc1 | 112 | 98.4 |
| O=C(CN1CCC(N2C(=O)OCc3cc(Cl)ccc32)CC1)Nc1ccc(Oc2ccccc2)cc1 | 60.7 | 99.2 |
| O=C(CN1CCC(N2C(=O)OCc3cc(Cl)ccc32)CC1)Nc1ccc2c(c1)-c1ccccc1C2O (stereo not given) | 8 | 100 |
| O=C(CN1CCC(N2C(=O)OCc3cc(Cl)ccc32)CC1)Nc1ccc2c(c1)C(=O)c1ccccc1-2 | 69 | 94 |
| COC(=O)c1ccccc1NC(=O)CN1CCC(N2C(=O)OCc3cc(C)ccc32)CC1 | > 1000 |  |
| COC(=O)c1ccccc1NC(=O)CN1CCC(N2C(=O)OCc3cccc(C)c32)CC1 | > 1000 |  |
| CC(=O)c1ccc(NC(=O)CN2CCC(N3C(=O)OCc4cc(C)ccc43)CC2)cc1 | 26 | 89.4 |
| CCn1c2ccccc2c2cc(NC(=O)CN3CCC(N4C(=O)OCc5c(Cl)cccc54)CC3)ccc21 |  | 83.4 |
| Cc1ccc2c(c1)COC(=O)N2C1CCN(CC(=O)Nc2ccc3c(c2)C(=O)c2ccccc2-3)CC1 | 86.7 | 93.9 |
| O=C(CN1CCC(N2C(=O)OCc3cc(Cl)ccc32)CC1)Nc1ccc(C(=O)c2ccccc2)cc1 | 11.2 | 97.4 |
| CCn1c2ccccc2c2cc(NC(=O)CN3CCC(N4C(=O)OCc5cccc(C)c54)CC3)ccc21 | 50 | 96.9 |
| O=C(CN1CCC(N2C(=O)OCc3cc(Cl)ccc32)CC1)Nc1ccc2c(c1)-c1ccccc1C2=O | 25 | 100 |

| Structure (SMILES) | IC50 [1] [nM] | inhibition [2] [%] |
| --- | --- | --- |
| O=C(CN1CCC(N2C(=O)OCc3ccccc32)CC1)Nc1cccc2c1-c1ccccc1C2=O | 138 |  |
| Cc1cccc2c1N(C1CCN(CC(=O)Nc3ccccc3)CC1)C(=O)OC2 | > 1000 |  |
| COC(=O)c1ccccc1NC(=O)CN1CCC(N2C(=O)OCc3cc(Cl)ccc32)CC1 | > 1000 |  |
| O=C(CN1CCC(N2C(=O)OCc3ccccc32)CC1)Nc1ccc(Oc2ccccc2)cc1 | 20 | 100 |
| O=C(CN1CCC(N2C(=O)OCc3cc(Cl)ccc32)CC1)Nc1ccccc1C(=O)c1ccccc1 | > 1000 |  |
| CC(=O)c1ccc(NC(=O)CN2CCC(N3C(=O)OCc4cc(Cl)ccc43)CC2)cc1 | 21 | 99.9 |
| O=C(CN1CCC(N2C(=O)OCc3ccccc32)CC1)Nc1ccccc1C(=O)c1ccccc1 | > 1000 |  |
| COc1cccc2c1N(C1CCN(CC(=O)Nc3ccc4oc5ccccc5c4c3)CC1)C(=O)OC2 | 55.7 | 23.6 |
| CCn1c2ccccc2c2cc(NC(=O)CN3CCC(N4C(=O)OCc5cccc(OC)c54)CC3)ccc21 | 765 | 19.2 |
| Cc1cccc2c1N(C1CCN(CC(=O)Nc3ccccc3C(=O)c3ccccc3)CC1)C(=O)OC2 | > 1000 |  |
| CCn1c2ccccc2c2cc(NC(=O)CN3CCC(N4C(=O)OCc5cc(Cl)ccc54)CC3)ccc21 | 100 | 99.3 |
| Cn1c2ccccc2c2cc(NC(=O)CN3CCC(N4C(=O)OCc5ccccc54)CC3)ccc21 | 9.6 | 88.7 |
| CC(=O)c1ccc(NC(=O)CN2CCC(N3C(=O)OCc4ccccc43)CC2)cc1 | 17.3 | 95.4 |
| Cc1ccc2c(c1)COC(=O)N2C1CCN(CC(=O)Nc2ccc(Oc3ccccc3)cc2)CC1 | 104 | 94.5 |
| O=C(CN1CCC(N2C(=O)OCc3ccccc32)CC1)Nc1ccc2c(c1)-c1ccccc1C2O (stereo not given) | 8.7 | 96.1 |
| Cc1cccc2c1N(C1CCN(CC(=O)Nc3ccc(Cl)cc3)CC1)C(=O)OC2 | > 1000 |  |
| O=C(CN1CCC(N2C(=O)OCc3ccccc32)CC1)Nc1ccc2c(c1)C(=O)c1ccccc1-2 | > 1000 |  |
| Cc1cccc2c1N(C1CCN(CC(=O)Nc3ccc(C(=O)c4ccccc4)cc3)CC1)C(=O)OC2 | 39.6 | 100 |
| Cc1cccc2c1N(C1CCN(CC(=O)Nc3ccc4c(c3)-c3ccccc3C4=O)CC1)C(=O)OC2 | 50 | 93.8 |
| COC(=O)c1ccccc1NC(=O)CN1CCC(N2C(=O)OCc3ccccc32)CC1 | > 1000 |  |
